The target in the first assay is T1, Melanocortin receptor 5 (Homo sapiens, UniProt P33032). As to the kind of experiment: Displacement of [125I][Nle4,D-Phe7]alpha-MSH from human MC5 receptor expressed in HEK293 cells. It counts as cell-based.
T1 sequence (P33032 whole entry): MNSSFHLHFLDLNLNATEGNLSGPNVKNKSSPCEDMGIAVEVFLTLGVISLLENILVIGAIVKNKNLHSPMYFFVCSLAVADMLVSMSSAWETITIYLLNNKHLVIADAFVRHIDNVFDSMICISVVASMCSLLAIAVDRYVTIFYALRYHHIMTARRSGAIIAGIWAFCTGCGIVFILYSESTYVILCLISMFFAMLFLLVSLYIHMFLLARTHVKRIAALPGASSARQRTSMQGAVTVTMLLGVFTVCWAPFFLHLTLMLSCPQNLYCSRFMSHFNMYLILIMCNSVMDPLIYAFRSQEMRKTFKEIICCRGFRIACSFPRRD
Settings: not given
An outline of the steps:
(§1)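 Whole stably transfected HEK293 cells seeded 48 h before assay at 50000 cells/well. Binding buffer: MEM, 25 mM HEPES pH 7.4, 0.2% BSA, 1 mM 1,10-phenanthroline, leupeptin, bacitracin. Cells washed, lysed with NaOH/Triton X-100, gamma-counted. IC50 is mean of two triplicate experiments.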
In general terms: Displacement assays read how much labelled ligand stays bound in the presence of the test substance.
T3 sequence (P32245 whole entry): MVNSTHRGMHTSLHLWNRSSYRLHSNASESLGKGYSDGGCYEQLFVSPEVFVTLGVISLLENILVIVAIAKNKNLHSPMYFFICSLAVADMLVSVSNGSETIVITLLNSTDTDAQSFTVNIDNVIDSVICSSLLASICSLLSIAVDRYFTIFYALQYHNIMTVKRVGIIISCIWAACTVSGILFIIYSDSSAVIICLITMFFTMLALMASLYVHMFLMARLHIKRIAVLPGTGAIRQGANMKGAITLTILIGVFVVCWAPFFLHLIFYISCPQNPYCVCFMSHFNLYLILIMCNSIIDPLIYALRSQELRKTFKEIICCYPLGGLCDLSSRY
By IC50 is commonly meant the concentration that gives 50% inhibition. The low end stands for inhibition by little substance, the high end for a need for much substance. `NC(=O)[C@@H]1CCCCNC(=O)CCCC(=O)N2CCC[C@H]2C(=O)N[C@H](Cc2ccc3ccccc3c2)C(=O)N[C@@H](CCCN=C(N)N)C(=O)N[C@@H](Cc2c[nH]c3ccccc23)C(=O)N1` came in with a half-inhibitory concentration (IC50) of 27 nM.

The target in another assay is T2, Melanocortin receptor 3 (Homo sapiens, UniProt P41968). Description: Antagonist activity at human MC3 receptor expressed in HEK293 cells assessed as inhibition of MT2 induced intracellular cAMP accumulation. Particulars: hek293. The format is functional, cell-based.
T2 sequence (P41968 whole entry): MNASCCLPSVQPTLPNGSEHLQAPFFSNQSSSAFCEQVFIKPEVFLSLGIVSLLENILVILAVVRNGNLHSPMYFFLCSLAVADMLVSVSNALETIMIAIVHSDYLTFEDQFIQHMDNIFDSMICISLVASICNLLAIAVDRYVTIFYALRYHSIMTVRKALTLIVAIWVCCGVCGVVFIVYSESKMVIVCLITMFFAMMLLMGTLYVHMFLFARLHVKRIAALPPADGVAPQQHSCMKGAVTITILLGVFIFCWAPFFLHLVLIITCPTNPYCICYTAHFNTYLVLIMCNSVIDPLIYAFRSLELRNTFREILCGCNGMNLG
One may read the pA2 as a measure of antagonist potency on a negative log scale. Take `NC(=O)[C@@H]1CCCCNC(=O)CC[C@H](N)C(=O)N[C@@H](Cc2cnc[nH]2)C(=O)N[C@H](Cc2ccc3ccccc3c2)C(=O)N[C@@H](CCCN=C(N)N)C(=O)N[C@@H](Cc2c[nH]c3ccccc23)C(=O)N1`: the pA2 came out at 10.6.

The assay is the same for the next values; noted with them: read-out: pA2 (converted).
As to `NC(=O)[C@@H]1CCCCNC(=O)CCCC(=O)N2CCC[C@H]2C(=O)N[C@H](Cc2ccc3ccccc3c2)C(=O)N[C@@H](CCCN=C(N)N)C(=O)N[C@@H](Cc2c[nH]c3ccccc23)C(=O)N1`, the Kb is 0.158 nM.

Another assay addresses T2, Melanocortin receptor 3. Description: Agonist activity at human MC3 receptor expressed in HEK293 cells assessed as intracellular cAMP accumulation at 10 uM relative to MT2. It counts as functional, cell-based.
Settings: not given
The procedure, abridged: (§2)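 Stably transfected HEK293 cells seeded 48 h before assay at 50000 cells/well. Cells preincubated 1 min at 37 °C in Earle's balanced salt solution with 0.5 mM IBMX, then exposed to 10 μM peptide for 3 min at 37 °C. Cells boiled 7 min, cAMP measured by [3H]cAMP/PKA competition with a standard curve. Result expressed as percent of cAMP produced by 10 μM MT-II.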
(In general: Cyclic AMP is a second messenger, typically raised through Gs and lowered through Gi signalling.)
`N=C(N)NCCC[C@@H]1NC(=O)[C@@H](Cc2ccc3ccccc3c2)NC(=O)c2nccnc2C(=O)NCCCC[C@@H](C(N)=O)NC(=O)[C@H](Cc2c[nH]c3ccccc23)NC1=O`: the Activity came out at 0%.

As for `N=C(N)NCCC[C@@H]1NC(=O)[C@@H](Cc2ccc3ccccc3c2)NC(=O)c2cccc(n2)C(=O)NCCCC[C@@H](C(N)=O)NC(=O)[C@H](Cc2c[nH]c3ccccc23)NC1=O`, the Activity is 0%.

For the next assay, the target named is T1, Melanocortin receptor 5. Description: Agonist activity at human MC5 receptor expressed in HEK293 cells assessed as intracellular cAMP accumulation at 10 uM relative to MT2. It counts as functional, cell-based.
Settings: not given
The procedure, abridged:
as §2
With `N=C(N)NCCC[C@@H]1NC(=O)[C@@H](Cc2ccc3ccccc3c2)NC(=O)c2nccnc2C(=O)NCCCC[C@@H](C(N)=O)NC(=O)[C@H](Cc2c[nH]c3ccccc23)NC1=O`, the Activity is 0%.

Take `N=C(N)NCCC[C@@H]1NC(=O)[C@@H](Cc2ccc3ccccc3c2)NC(=O)c2cccc(n2)C(=O)NCCCC[C@@H](C(N)=O)NC(=O)[C@H](Cc2c[nH]c3ccccc23)NC1=O`: the Activity was found to be 0%.

The target in the next assay is T1, Melanocortin receptor 5. Description: Agonist activity at human MC5 receptor expressed in HEK293 cells assessed as intracellular cAMP accumulation at 10 uM. The format is functional, cell-based.
Settings: not given
An outline of the steps:
as §2
On to `N=C(N)NCCC[C@@H]1NC(=O)[C@@H](Cc2ccc3ccccc3c2)NC(=O)c2nccnc2C(=O)NCCCC[C@@H](C(N)=O)NC(=O)[C@H](Cc2c[nH]c3ccccc23)NC1=O`, for which the Activity was 0%.

As for `N=C(N)NCCC[C@@H]1NC(=O)[C@@H](Cc2ccc3ccccc3c2)NC(=O)c2cccc(n2)C(=O)NCCCC[C@@H](C(N)=O)NC(=O)[C@H](Cc2c[nH]c3ccccc23)NC1=O`, the Activity turned out to be 0%.

A further assay concerns the target T3, Melanocortin receptor 4 (Homo sapiens, UniProt P32245). As to the kind of experiment: Agonist activity at human MC4 receptor expressed in HEK293 cells assessed as intracellular cAMP accumulation at 10 uM. It counts as functional, cell-based.
Settings: not given
An outline of the steps:
as §2
As for `N=C(N)NCCC[C@@H]1NC(=O)[C@@H](Cc2ccc3ccccc3c2)NC(=O)c2nccnc2C(=O)NCCCC[C@@H](C(N)=O)NC(=O)[C@H](Cc2c[nH]c3ccccc23)NC1=O`, the Activity amounted to 0%.

Take `N=C(N)NCCC[C@@H]1NC(=O)[C@@H](Cc2ccc3ccccc3c2)NC(=O)c2cccc(n2)C(=O)NCCCC[C@@H](C(N)=O)NC(=O)[C@H](Cc2c[nH]c3ccccc23)NC1=O`: the Activity stood at 0%.

The target of another assay is T4, Melanocyte-stimulating hormone receptor (Homo sapiens, UniProt Q01726). As to the kind of experiment: Agonist activity at human MC1 receptor expressed in HEK293 cells assessed as intracellular cAMP accumulation at 10 uM. The format is functional, cell-based.
Settings: not given
An outline of the steps: as §2
Target sequence in this assay (Q01726 whole entry, looked up): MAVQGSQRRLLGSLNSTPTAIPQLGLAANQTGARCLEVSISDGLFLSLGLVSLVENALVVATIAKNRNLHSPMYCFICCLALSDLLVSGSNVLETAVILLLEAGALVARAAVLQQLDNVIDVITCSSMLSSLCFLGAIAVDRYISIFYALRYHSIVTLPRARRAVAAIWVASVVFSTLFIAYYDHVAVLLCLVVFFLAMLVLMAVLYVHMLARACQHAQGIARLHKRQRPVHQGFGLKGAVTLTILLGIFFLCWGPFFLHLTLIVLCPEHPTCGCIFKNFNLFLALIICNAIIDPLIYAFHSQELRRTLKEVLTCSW
On to `N=C(N)NCCC[C@@H]1NC(=O)[C@@H](Cc2ccc3ccccc3c2)NC(=O)c2cccc(n2)C(=O)NCCCC[C@@H](C(N)=O)NC(=O)[C@H](Cc2c[nH]c3ccccc23)NC1=O`, for which the Activity is 0%.

In the next assay the target is T3, Melanocortin receptor 4. Description: biochemical. It counts as cell-based, HEK293.
Settings: not given
`NC(=O)[C@@H]1CCCCNC(=O)CCCC(=O)N2CCC[C@H]2C(=O)N[C@H](Cc2ccc3ccccc3c2)C(=O)N[C@@H](CCCN=C(N)N)C(=O)N[C@@H](Cc2c[nH]c3ccccc23)C(=O)N1` registered an IC50 of 330 nM. This lies in the sub-micromolar range.

The target of the next assay is T2, Melanocortin receptor 3. Description: Agonist activity at human MC3 receptor expressed in HEK293 cells assessed as intracellular cAMP accumulation at 10 uM. It counts as functional, cell-based.
Settings: not given
An outline of the steps:
as §2
Consider `N=C(N)NCCC[C@@H]1NC(=O)[C@@H](Cc2ccc3ccccc3c2)NC(=O)c2nccnc2C(=O)NCCCC[C@@H](C(N)=O)NC(=O)[C@H](Cc2c[nH]c3ccccc23)NC1=O`, for which the Activity was found to be 0%.

For the compound `N=C(N)NCCC[C@@H]1NC(=O)[C@@H](Cc2ccc3ccccc3c2)NC(=O)c2cccc(n2)C(=O)NCCCC[C@@H](C(N)=O)NC(=O)[C@H](Cc2c[nH]c3ccccc23)NC1=O`, the Activity was determined as 0%.

A further assay addresses T3, Melanocortin receptor 4. Description: Agonist activity at human MC4 receptor expressed in HEK293 cells assessed as intracellular cAMP accumulation at 10 uM relative to MT2.
Settings: not given
The format is functional, cell-based. An outline of the steps:
as §2
Turning to `N=C(N)NCCC[C@@H]1NC(=O)[C@@H](Cc2ccc3ccccc3c2)NC(=O)c2nccnc2C(=O)NCCCC[C@@H](C(N)=O)NC(=O)[C@H](Cc2c[nH]c3ccccc23)NC1=O`, the Activity worked out at 0%.

For the compound `N=C(N)NCCC[C@@H]1NC(=O)[C@@H](Cc2ccc3ccccc3c2)NC(=O)c2cccc(n2)C(=O)NCCCC[C@@H](C(N)=O)NC(=O)[C@H](Cc2c[nH]c3ccccc23)NC1=O`, the Activity was determined as 0%.

For a further assay, the target named is T1, Melanocortin receptor 5. Description: Agonist activity at human MC5 receptor expressed in HEK293 cells assessed as intracellular cAMP accumulation. The format is functional, cell-based.
Settings: not given
An outline of the steps:
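HEK293 cells stably transfected with the receptor, seeded 48 h ahead at 50000 cells/well. Preincubated 1 min at 37 °C in Earle's balanced salt solution with 0.5 mM IBMX, then exposed to peptide for 3 min at 37 °C. cAMP measured by [3H]cAMP/PKA competition against a standard curve.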
What is called EC50 is the concentration giving half of the maximal effect. With `NC(=O)[C@@H]1CCCCNC(=O)CCCC(=O)N2CCC[C@H]2C(=O)N[C@H](Cc2ccc3ccccc3c2)C(=O)N[C@@H](CCCN=C(N)N)C(=O)N[C@@H](Cc2c[nH]c3ccccc23)C(=O)N1`, the EC50 amounted to 23 nM.

The target in the next assay is T4, Melanocyte-stimulating hormone receptor. Description: Displacement of [125I][Nle4,D-Phe7]alpha-MSH from human MC1 receptor expressed in HEK293 cells. The format is cell-based.
Settings: not given
An outline of the steps: as §1
Target sequence in this assay (Q01726 whole entry): as the sequence (Q01726 whole entry, looked up) above
`NC(=O)[C@@H]1CCCCNC(=O)CCCC(=O)N2CCC[C@H]2C(=O)N[C@H](Cc2ccc3ccccc3c2)C(=O)N[C@@H](CCCN=C(N)N)C(=O)N[C@@H](Cc2c[nH]c3ccccc23)C(=O)N1` displayed an IC50 greater than 10 µM.

For a further assay the target is unchanged. As to the kind of experiment: Agonist activity at human MC1 receptor expressed in HEK293 cells assessed as intracellular cAMP accumulation at 10 uM relative to MT2. It counts as functional, cell-based.
Settings: not given
An outline of the steps:
as §2
Target sequence in this assay (Q01726 whole entry, looked up): as above
Regarding `N=C(N)NCCC[C@@H]1NC(=O)[C@@H](Cc2ccc3ccccc3c2)NC(=O)c2nccnc2C(=O)NCCCC[C@@H](C(N)=O)NC(=O)[C@H](Cc2c[nH]c3ccccc23)NC1=O`, the Activity is 55%.

As to `N=C(N)NCCC[C@@H]1NC(=O)[C@@H](Cc2ccc3ccccc3c2)NC(=O)c2cccc(n2)C(=O)NCCCC[C@@H](C(N)=O)NC(=O)[C@H](Cc2c[nH]c3ccccc23)NC1=O`, the Activity turned out to be 0%.

The target in the next assay is T2, Melanocortin receptor 3. Description: biochemical. It counts as cell-based, HEK293.
Settings: not given
`NC(=O)[C@@H]1CCCCNC(=O)CCCC(=O)N2CCC[C@H]2C(=O)N[C@H](Cc2ccc3ccccc3c2)C(=O)N[C@@H](CCCN=C(N)N)C(=O)N[C@@H](Cc2c[nH]c3ccccc23)C(=O)N1` returned an IC50 of 11 nM.

The same assay, now with this note: hek293.
One may read the Ki as the dissociation constant of the complex between target and ligand, obtained from inhibition or displacement. Low readings indicate higher affinity, high ones lower affinity. For `NC(=O)[C@@H]1CCCCNC(=O)CC[C@H](N)C(=O)N[C@@H](Cc2cnc[nH]2)C(=O)N[C@H](Cc2ccc3ccccc3c2)C(=O)N[C@@H](CCCN=C(N)N)C(=O)N[C@@H](Cc2c[nH]c3ccccc23)C(=O)N1`, the Ki came to 5.9 nM.

(Values after ChEMBL document CHEMBL1140710, “Structure-activity relationships of cyclic lactam analogues of alpha-melanocyte-stimulating hormone (alpha-MSH) targeting the human melanocortin-3 receptor” (J Med Chem, 2008).)
